# Hits are enriched below; roughly 1.6% of the tested compounds scored in any of these assays.
# FLuc stim CS: FLuc activators, initial screening, artefact control for FLuc-dependent activation tests, biochemical, ATPlite luminescence; Luciferin 4-monooxygenase (Photinus pyralis), P08659; ATPlite luciferase biochemical, 10 min; 0 = ATP-free wells, 1 = DMSO control; activation factor at 10 µM; 200,000 tested, under 10 active;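 active = luciferase activation factor, scaled between plate controls, of at least 2 with compound at 10 µM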
# Target sequence (P08659 whole entry, looked up): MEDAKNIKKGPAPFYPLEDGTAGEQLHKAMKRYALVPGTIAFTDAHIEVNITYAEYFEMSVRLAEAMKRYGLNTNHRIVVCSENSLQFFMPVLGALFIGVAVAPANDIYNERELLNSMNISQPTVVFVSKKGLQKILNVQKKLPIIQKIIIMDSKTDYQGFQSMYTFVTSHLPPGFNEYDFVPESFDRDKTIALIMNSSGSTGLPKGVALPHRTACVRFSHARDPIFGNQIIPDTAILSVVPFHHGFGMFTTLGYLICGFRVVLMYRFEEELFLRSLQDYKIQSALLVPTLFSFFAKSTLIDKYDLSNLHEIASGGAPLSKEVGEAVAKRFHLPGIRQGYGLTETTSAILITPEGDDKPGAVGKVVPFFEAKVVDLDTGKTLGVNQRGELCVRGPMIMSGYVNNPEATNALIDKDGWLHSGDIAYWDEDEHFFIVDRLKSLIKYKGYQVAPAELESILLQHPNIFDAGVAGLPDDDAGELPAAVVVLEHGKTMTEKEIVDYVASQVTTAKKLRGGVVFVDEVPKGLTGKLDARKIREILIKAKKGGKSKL
#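 System: cell-free luciferase reagent; medium: PBS as buffer for the ATP substrate; doses: test compounds dosed from 2 mM stocks in 100% DMSO; incubation: 10 min, room temperature; measured by: luminescence from luciferase reaction; read-out: luciferase activation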
# FLuc inh counter: firefly luciferase enzyme inhibitors, primary screen, artefact control for luciferase-based inhibitor screens, biochemical, luminescence, ATPLite. actives 1.5% (n = 200,000). Luciferin 4-monooxygenase (Photinus pyralis), P08659. AID 1006, 2008. inhibition, % at 10 µM. 10 min;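 active = inhibition above about 50% when tested at 10 µM, limit read from the data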
# PPC-1+TRAIL kill: compounds killing PPC-1 cancer cells with TRAIL present, primary screen, TRAIL potentiator project, ATPLite luminescence, uHTS | cell killing (% activity), % at 4 µM or 5 µM | PPC-1 cells + TRAIL, ATPLite viability luminescence | actives 0.41% (n = 220,000);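 active = cell killing above 50% in the first pass at 4 µM, then a duplicate retest at 5 µM averaging 50% or more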;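 note: plate controls were cells with TRAIL plus DMSO for no effect and medium-only wells lacking cells for full effect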
# C8 TRAIL sens: viability loss with TRAIL in NB7+C8 cells, primary screen, TRAIL sensitizer project, cell-based, ATPlite luminescence | inhibition (viability loss, TRAIL sensitization), % at 10 µM | AID 624354, 2012 | actives 1% (n = 360,000);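 active = compounds causing at least 50% loss of cell viability in the single-dose screen, relative to plate controls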
# Active calls of the source: *; . = not tested or not shown; ! = a repeat was not active.
SMILES,FLuc stim CS,FLuc inh counter,PPC-1+TRAIL kill,C8 TRAIL sens
CCOc1cc(NC2CS(=O)(=O)CC2O)c(OCC)cc1NC(=O)c1ccccc1 (centres undefined),1.1,-8.4,12.9,51.0*
N#CC(=C1Nc2ccccc2N1)S(=O)(=O)c1ccccc1,1,-1.5,4.3,2.1
CC1(C(=O)Nc2cccc(OC(F)(F)F)c2)Cc2c(-c3ccc(C(N)=O)cc3)ccnc2O1 (centres undefined),.,.,.,11.0
Brc1ccc(-c2nnc3sc(CN4CCC5(CC4)OCCO5)cn23)cc1,1,-3.6,7.4,65.8*
COC(=O)c1ccc(-c2nc3ccccc3[nH]2)cc1,0.1,91.2*,36.2,82.0*
N/C(Cn1cncn1)=N\OC(=O)c1ccc(Cl)cc1,1.1,-6.1,0.3,0.0
O=C(COCC(=O)NCc1ccccc1)NCc1ccccc1,1,-0.4,21.0,-10.3
Cn1c(=S)[nH]c2sc3c(c2c1=O)CCC(C(C)(C)C)C3 (centres undefined),.,.,.,52.6*
Cc1ccc(-c2csc(NC(=O)CSc3nnc4c(n3)[nH]c3ccccc34)n2)cc1,1.1,-5.9,-7.7,51.5*
COC(=O)c1c(NC(=O)c2ccc(C(=O)c3ccccc3)cc2)sc2c1CC(C)(C)NC2(C)C,.,.,.,46.0
O=C(/C=C/Nc1ccccc1)c1ccccc1,0.1,91.9*,23.4,63.9*
C[C@@]12C(=O)OC(=O)[C@]1(C)C1CCC2O1,.,.,.,64.7*
CCC(C)Sc1cc(-c2nc3ccc(C)cn3c2NCc2ccccc2)ccc1OC (centres undefined),.,.,.,84.1*!
CCC[C@H]1CN(c2ccc(OC)cc2)C(=O)[C@@H]1CC(=O)NC,.,.,.,1.5
Clc1ccc2c(c1)C1OCCC1C(c1ccco1)N2 (centres undefined),0.5,54.4*,20.2,20.7
CCOc1ccc(N=Cc2c(O)c3ccccc3oc2=O)cc1,0.2,78.0*,9.6,-5.4
Cc1oc2c(c(=O)c1C)C(=O)CC(c1ccccc1)C2 (centres undefined),1,0.6,-2.5,9.9
Cc1ccnc(NC(=O)c2sc3ccccc3c2Cl)c1,0.1,92.4*,76.5*,91.7*
Cc1ccc(/C(N)=N/OC(=O)c2ccc(C)cc2Cl)cc1,0.3,73.4*,62.1*,70.5*
O=C(NC(=S)N1CCN(c2ccc([N+](=O)[O-])cc2)CC1)c1ccccc1F,1,-3.7,53.2*,-1.9
CCNC(=S)NNC(=O)c1cc(-c2ccccc2C)nc2ccccc12,1,1.6,-0.7,5.3
Cn1c(/N=C/c2cccs2)nc2ccccc21,0.3,73.9*,30.7,2.0
O=C(/C=C\c1ccccc1)Nc1nccs1,0.5,53.0*,37.3,31.2
CCn1cc(-c2cc(C(=O)O)c3ccccc3n2)c(C)n1,0.7,30.7,27.7,14.5
COc1cccc(N(C(=O)CCl)C(C(=O)NCCc2ccccc2)c2cccs2)c1 (centres undefined),1.1,-7.0,34.6,95.8*
SMILES,FLuc stim CS,FLuc inh counter,PPC-1+TRAIL kill,C8 TRAIL sens
Cc1ccc2c(Cl)c(C(=O)Nc3cc(C)on3)sc2c1,0.9,12.7,-7.2,0.3
O=C(/C=C/c1ccc(F)cc1)NC(=S)Nc1ccccc1C(=O)NC1CCCCC1,1,0.5,17.9,58.8*
CC(C)CC(N)c1csc(NC(=O)Nc2ccccc2Cc2ccccc2)n1 (centres undefined),.,.,.,23.9
Cc1nc(NC(=O)COC(=O)c2cccs2)c(Cl)cc1Cl,.,.,.,-3.8
CCOC(=O)N1CCC(Nc2c(N3CCN(c4cc(Cl)ccc4C)CC3)c(=O)c2=O)CC1,1.1,-10.6,7.5,22.6
CC(O)c1nc2ccccc2n1C/C=C/c1ccccc1 (centres undefined),1.1,-5.5,-6.7,-17.8
CC(C)c1nnc(NC(=O)c2ccc3ccccc3c2)s1,.,.,.,10.1
CCCCN1C=CC(=C2N=c3cccc([N+](=O)[O-])c3=N2)C=C1,1,0.7,16.3,-2.4
Cc1ccc(S(=O)(=O)N2CCN(C(=O)Cn3nc(C)c([N+](=O)[O-])c3C)CC2)cc1,.,.,.,13.7
O=C(CC(=O)c1cc(Cl)ccc1O)c1ccccc1,1,-0.6,10.6,26.1
O=C(NNC(=O)c1cc(-c2ccccc2)nc2ccccc12)Nc1cccc(Cl)c1,1.1,-5.7,10.3,-10.5
Brc1cc2c(cc1/C=N/Nc1nc3ccccc3s1)OCO2,1,-1.7,8.3,0.4
Cc1ccc(C(=O)Nc2ccc(O)cc2C(=O)O)cc1C,0.3,68.7*,36.4,31.4
COCCN(C(=O)COC(=O)c1c(NC(C)=O)sc(C)c1C)c1c(N)n(Cc2ccccc2)c(=O)[nH]c1=O,.,.,.,50.7*
Cc1ccc(C(C#N)=Cc2ccc3c(c2)OCO3)cc1,.,.,.,56.0*
Nc1nnnn1CC(=O)N/N=C/c1ccccn1,.,.,26.6,-5.1
C#CCOCCOCCOCCNc1nc(N2CCN(C(=O)CCCCCCCCCCNC(=O)[C@H](CCCCN)n3cc(CCO)nn3)CC2)nc(N2CCN(C(=O)CCCCCCCCCCNC(=O)[C@H](CCCN=C(N)N)n3cc(C[C@@H](C)CC)nn3)CC2)n1,.,.,.,-0.3
O=C1C2C3C=CC(CC3)C2C(=O)N1/N=C/c1c[nH]c2ccccc12 (centres undefined),0.5,51.6*,25.1,3.1
CN(C)c1ccc(/C=C/c2ccc3c4ccccc4ccc3[n+]2-c2ccccc2)cc1,0.3,65.4*,67.5*,63.2*
CCC(=O)NCCc1nc2cc(NC(=O)c3ccco3)ccc2n1C,.,.,.,16.9
COc1ccccc1-c1cc(C(=O)NC2CCN(C)CC2)c2ccc(Cl)c(C)c2n1,.,.,.,70.0*
O=C(Nc1nnc(-c2ccco2)s1)c1ccccc1,0.5,48.5,12.9,29.1
Cc1cc2c(SCC(=O)NC3CCCC3)ncnc2s1,.,.,.,7.0
Cc1cc(C)nc(SCc2cc(=O)c(OC(=O)c3ccc(Br)o3)co2)n1,0.4,60.1*,-2.4,24.7
O=C(NCCOc1ccccc1)c1cccc2c1C(=O)c1ccc(Cl)cc1S2(=O)=O,.,.,.,55.1*
SMILES,FLuc stim CS,FLuc inh counter,PPC-1+TRAIL kill,C8 TRAIL sens
COc1ccccc1N(CC(=O)N/N=C/c1c(O)ccc2ccccc12)S(C)(=O)=O,1,-3.1,35.9,52.0*
COc1ccccc1Nc1nnc(SCC(=O)NC(=O)Nc2ccc3c(c2)OCCO3)s1,1,3.1,17.2,4.2
CCN(CC(=O)NC1CCS(=O)(=O)C1)S(=O)(=O)c1ccccc1Cl (centres undefined),.,.,.,5.5
Cn1c(=NC(=O)CCl)sc2ccccc21,1,-2.9,12.0,94.0*
O=C(NNC(=S)Nc1ccc(Br)cc1)c1cccnc1,.,.,.,3.0
O=C(N/N=C/c1ccco1)c1cccc(N2CCCC2=O)c1,0.5,52.4*,-7.1,6.1
CCOc1ccccc1N1C(=O)c2ccc(S(=O)(=O)c3ccc(C(=O)O)cc3)cc2C1=O,.,.,.,-2.6
O=C(/C=C/c1cccc(F)c1)Nc1nccs1,0.8,21.2,20.4,4.7
O=C(CN1C(=O)NC2(CCCCCCC2)C1=O)Nc1cccc(Br)c1,.,.,.,38.2
Nc1c(C(=O)Nc2nc3ccccc3s2)sc2nc(-c3cccs3)ccc12,0.8,16.5,23.8,95.9*
O=C(Nc1ccc(OC(F)F)cc1)Nc1cccc(C(F)(F)F)c1,1,4.3,17.3,59.6*
N#Cc1nc(Nc2cc(F)cc(F)c2)c2ncn(CC(F)F)c2n1,.,.,.,28.3

# Screening results as filed in PubChem BioAssay.
